Assay results: ChEMBL document CHEMBL4020760, “Discovery of a Small Molecule Probe That Post-Translationally Stabilizes the Survival Motor Neuron Protein for the Treatment of Spinal Muscular Atrophy” (J Med Chem, 2017)
Values after ≈ are worked out from the molar mass of the structure shown. Active and inactive are the calls of the source. The calls are words filed in the database; no cut-off is given here.

Key:
Plasma [1] = experiment: Cmax in mouse plasma at 20 mg/kg, ip; format: ADME, organism-based; design: dose 20 mg/kg, route intraperitoneal; details: in vivo
Lampyridae = experiment: Effect on firefly recombinant luciferase protein
Method in brief: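 Compound diluted in complete DMEM and incubated with recombinant firefly luciferase (1:10 000 in passive lysis buffer, 1 mg/mL BSA); activity read with SteadyLite reagent.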

[2] = target: Survival motor neuron protein (Homo sapiens) (UniProt Q16637); experiment: Stabilization of SMN protein in 3813T fibroblasts derived from human SMA patient assessed as increase in SMN protein level after 48 hrs by SDS-PAGE and immunoblot
Sequence of Survival motor neuron protein (Homo sapiens) (Q16637 whole entry): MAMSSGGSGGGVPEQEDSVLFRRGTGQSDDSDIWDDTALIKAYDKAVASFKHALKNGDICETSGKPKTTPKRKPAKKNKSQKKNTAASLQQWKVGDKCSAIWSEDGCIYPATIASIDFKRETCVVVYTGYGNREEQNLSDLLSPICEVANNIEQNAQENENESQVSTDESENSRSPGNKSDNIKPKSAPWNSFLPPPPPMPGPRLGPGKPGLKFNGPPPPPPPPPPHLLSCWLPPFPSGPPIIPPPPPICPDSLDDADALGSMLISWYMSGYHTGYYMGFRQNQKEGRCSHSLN
Method in brief: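 hTERT-immortalized SMA patient 3813T fibroblasts seeded at 6000/well, next day dosed for 48 h at indicated concentrations, 0.1% DMSO. Lysed in boiling buffer (150 mM NaCl, 10 mM Tris pH 8.0, 2% SDS), run on 10% SDS-PAGE, SMN immunoblotted, normalized to tubulin or actin as fold over DMSO; one-way ANOVA with Dunnett.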

CYP1A2 = target: T1, CYP1A2 (Homo sapiens, UniProt P05177); experiment: Inhibition of CYP1A2 (unknown origin) at 10 uM; format: ADME
T1 sequence (P05177 whole entry): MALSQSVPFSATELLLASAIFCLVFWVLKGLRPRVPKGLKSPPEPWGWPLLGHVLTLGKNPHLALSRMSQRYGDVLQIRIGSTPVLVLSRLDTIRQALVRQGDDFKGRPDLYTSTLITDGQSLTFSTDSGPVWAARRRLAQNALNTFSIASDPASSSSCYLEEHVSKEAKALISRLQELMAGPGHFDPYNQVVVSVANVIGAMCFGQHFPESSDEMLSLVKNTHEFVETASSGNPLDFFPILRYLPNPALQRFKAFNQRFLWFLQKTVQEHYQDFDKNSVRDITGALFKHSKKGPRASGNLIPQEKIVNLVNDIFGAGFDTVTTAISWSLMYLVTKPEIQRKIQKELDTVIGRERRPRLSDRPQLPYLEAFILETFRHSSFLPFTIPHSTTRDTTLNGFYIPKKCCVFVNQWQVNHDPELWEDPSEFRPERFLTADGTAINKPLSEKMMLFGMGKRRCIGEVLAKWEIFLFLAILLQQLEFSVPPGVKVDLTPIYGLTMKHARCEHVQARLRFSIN

Plasma [3] = experiment: Half life in mouse plasma at 20 mg/kg, ip; format: ADME, organism-based; details: in vivo
HEK293 [4] = experiment: Effect on p62 level in HEK293 cells at 10 uM after 8 hrs by immunoblot analysis; format: functional, cell-based; details: Homo sapiens
Method in brief: (§1)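 HEK293 cells exposed 8 h to DMSO, compound or chloroquine; LC3 and p62 assessed by immunoblot.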

HEK293 [5] = experiment: Effect on luciferase expression in human HEK293 cells expressing SV40 promoter at 10 to 30 uM after 24 hrs by luciferase reporter gene assay; format: ADME, cell-based; details: hek293, 24 h
CYP2C9 = CYP2C9 (Homo sapiens, UniProt P11712); experiment: Inhibition of CYP2C9 (unknown origin) at 10 uM; format: ADME
Sequence of CYP2C9 (P11712 whole entry): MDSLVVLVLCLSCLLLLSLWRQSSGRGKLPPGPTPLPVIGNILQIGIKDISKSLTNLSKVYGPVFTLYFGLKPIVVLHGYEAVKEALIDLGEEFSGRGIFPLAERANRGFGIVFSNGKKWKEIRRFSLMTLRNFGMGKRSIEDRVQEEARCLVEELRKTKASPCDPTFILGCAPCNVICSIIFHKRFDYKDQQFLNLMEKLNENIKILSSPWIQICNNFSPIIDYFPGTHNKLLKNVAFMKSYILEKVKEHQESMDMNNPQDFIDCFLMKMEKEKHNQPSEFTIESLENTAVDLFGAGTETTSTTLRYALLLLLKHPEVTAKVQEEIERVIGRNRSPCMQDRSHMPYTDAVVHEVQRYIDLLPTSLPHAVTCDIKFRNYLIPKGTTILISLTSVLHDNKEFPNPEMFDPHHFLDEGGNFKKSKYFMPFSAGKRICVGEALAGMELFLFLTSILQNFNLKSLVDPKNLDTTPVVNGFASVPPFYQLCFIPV

Brain [6] = experiment: Half life in mouse brain at 20 mg/kg, po; format: ADME, organism-based; details: in vivo
[7] = Aqueous solubility of the compound at pH 7.4; format: physicochemical; details: aqueous solution
Method in brief: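 Kinetic solubility measured in aqueous medium at pH 7.4.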

[8] = target: Survival motor neuron protein (Homo sapiens) (UniProt Q16637); experiment: Stabilization of human SMN protein expressed in HEK293 cells expressing SMN2 promoter assessed as additive effect on SMN stabilization in presence of 0.1: 0.1 to 10:10 ratio of LDN-75654 to compound after 24 hrs by luciferase reporter gene assay; format: cell-based
Method in brief: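 SMN2 reporter cells exposed 24 h to the two compounds alone or combined at constant ratio, DMSO held at 0.2%, and SMN-luc read. Theoretical additive effect taken as the sum of the single-agent activities.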

CYP2A6 = target: T2, CYP2A6 (Homo sapiens, UniProt P11509); experiment: Inhibition of CYP2A6 (unknown origin) at 10 uM; format: ADME
T2 sequence (P11509 whole entry): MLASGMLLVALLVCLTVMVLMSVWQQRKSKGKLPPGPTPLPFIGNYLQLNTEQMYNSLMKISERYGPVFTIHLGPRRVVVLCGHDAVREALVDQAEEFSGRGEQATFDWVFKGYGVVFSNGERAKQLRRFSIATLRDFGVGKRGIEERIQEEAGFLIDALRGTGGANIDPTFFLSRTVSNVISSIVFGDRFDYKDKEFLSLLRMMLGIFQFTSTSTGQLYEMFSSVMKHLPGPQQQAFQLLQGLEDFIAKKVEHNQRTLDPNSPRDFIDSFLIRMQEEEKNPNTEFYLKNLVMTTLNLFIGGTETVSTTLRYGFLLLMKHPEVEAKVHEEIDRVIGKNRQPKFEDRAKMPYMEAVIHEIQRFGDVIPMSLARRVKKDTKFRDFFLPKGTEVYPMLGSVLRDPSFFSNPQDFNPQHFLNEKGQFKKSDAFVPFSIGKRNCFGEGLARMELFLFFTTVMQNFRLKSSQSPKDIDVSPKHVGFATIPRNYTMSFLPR

HEK293 [9] = experiment: Effect on LC3-2 level in HEK293 cells at 10 uM after 8 hrs by immunoblot analysis; format: functional, cell-based; details: Homo sapiens; method in brief: as §1
[10] = Half life in mouse liver microsomes; format: ADME, microsome; details: liver microsomes
Method in brief: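 Compound stability in mouse and human liver microsomes, expressed as half-life in min.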

Brain [11] = experiment: Tmax in mouse brain at 20 mg/kg, ip; format: ADME, organism-based; details: in vivo
Plasma [12] = experiment: Half life in mouse plasma after 60 mins; format: ADME, cell-free; details: 1 h
Oryctolagus cuniculus = species on record: Oryctolagus cuniculus; experiment: Effect on proteasome in rabbit reticulocyte lysates assessed as MBP-HPV-16 E6-mediated p53 degradation at 10 and 30 uM incubated for 30 mins prior to MBP-E6 addition by Western blot analysis
Method in brief: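 Purified p53 and MBP-HPV16 E6. E6 (0.1 μM) or buffer then added for 2 h at 25 °C, stopped at 75 °C. p53 read by 10% SDS-PAGE/Western (PAb1801).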

## O=C(Nc1ncc(C2(O)CCC2)s1)c1ccc(F)c(Cl)c1
Plasma [1]
  Cmax: 7660 ng/mL
Lampyridae
  Activity: inactive
[2]
  Activity: Dose-dependent effect
CYP1A2
  inhibition at 10 µM: < 50%
Plasma [3]
  t1/2: 2.2 h
HEK293 [4]
  Activity: inactive
HEK293 [5]
  Activity: Non-Toxic
CYP2C9
  inhibition at 10 µM: < 50%
Brain [6]
  t1/2: 2.8 h
[7]
  solubility kinetic: 31 µM (≈ 10.1 µg/mL)
[8]
  Activity: inactive
CYP2A6
  inhibition at 10 µM: < 50%
HEK293 [9]
  Activity: inactive
[10]
  half-life: 0.65 h
Brain [11]
  Tmax: 0.5 h
Plasma [12]
  t1/2: 5.43 h
Oryctolagus cuniculus
  Activity: inactive
